# Reference: PubChem BioAssay AID463185 (Molecular Libraries Program, Specialized Chemistry Center, …, 2010)
# Activity calls are given as the source filed them.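 The calls were made as follows: active = IC50 at or below 10 µM; inactive = the rest.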
# System: HeLa UbG76V-GFP reporter degradation, GFP imaging
# Assay: inhibitors of p97-dependent reporter degradation, dose response, imaging, human cells (AID 463185)
# How it was run: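 schedule = MG132 1 h, then compound chase imaged 70–170 min | assay system = UbG76V-GFP reporter HeLa cells | technique = cell imaging of GFP fluorescence, mean of about 500 cells | buffer or medium = 2.5% FBS medium plus cycloheximide 50 µg/mL | also added = MG132 4 µM pretreatment for reporter buildup before chase | control set = DMSO wells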
row,IC50,SMILES
1,5.7 µM,Nc1nc(CCl)nc(Nc2ccc(Cl)c(Cl)c2)n1
2,6.1 µM,CCCOc1ccc(C(=O)CCC(=O)OC/C(O)=C(/C#N)c2nc3ccccc3[nH]2)cc1
3,14 µM (inactive),Nc1nc(CCl)nc(Nc2cccc3ccccc23)n1
4,13 µM (inactive),Nc1nc(Nc2cccc(Cl)c2)nc(C(Cl)Cl)n1
5,26 µM (inactive),Cc1ccc(Nc2nc(N)nc(CCl)n2)cc1
6,17 µM (inactive),Nc1nc(CCl)nc(N2CCCc3ccccc32)n1
7,6.3 µM,N#C/C(=C(\O)COC(=O)CCC(=O)c1ccc2c(c1)OCCO2)c1nc2ccccc2[nH]1
8,3.3 µM,Clc1ccc(CNc2nc(NCc3ccccc3)c3ccccc3n2)cc1
9,27 µM (inactive),Cc1cccc(Nc2nc(N)nc(CCl)n2)c1C
10,31 µM (inactive),CN(c1ccccc1)c1nc(N)nc(CCl)n1
11,3.7 µM,Nc1nc(CCl)nc(Nc2ccc(Oc3ccccc3)cc2)n1
12,15 µM (inactive),Cc1cccc(C)c1OCC(=O)OC/C(O)=C(/C#N)c1nc2ccccc2[nH]1
13,6.7 µM,Brc1ccccc1CNc1nc(NCc2ccccc2)c2ccccc2n1
14,10 µM,N#C/C(=C(\O)COC(=O)C1COc2ccccc2O1)c1nc2ccccc2[nH]1 (stereo not drawn)
15,10 µM,Nc1nc(CCl)nc(N(c2ccccc2)c2ccccc2)n1
16,31 µM (inactive),Nc1nc(CCl)nc(Nc2ccc(F)cc2)n1
17,8 µM,Nc1nc(CCl)nc(Nc2ccc(Cl)cc2)n1
18,2.3 µM,c1ccc(CNc2nc(NCc3ccccc3)c3ccccc3n2)cc1
19,16 µM (inactive),Cc1cc(OCC(=O)OC/C(O)=C(/C#N)c2nc3ccccc3[nH]2)ccc1Cl
20,13 µM (inactive),Cc1cc(C)cc(OCC(=O)OC/C(O)=C(/C#N)c2nc3ccccc3[nH]2)c1
21,3.4 µM,Fc1ccccc1CNc1nc(NCc2ccccc2)c2ccccc2n1
22,6.5 µM,N#C/C(=C(\O)COC(=O)CNc1ccc(C(F)(F)F)cc1[N+](=O)[O-])c1nc2ccccc2[nH]1
23,1.1 µM,Fc1cccc(CNc2nc(NCc3ccccc3)c3ccccc3n2)c1

# The remaining lines, values behind:
row,SMILES,IC50
1,N#C/C(=C(\O)COC(=O)COc1ccc(Cl)cc1)c1nc2ccccc2[nH]1,2.6 µM
2,COc1cc([N+](=O)[O-])ccc1Nc1nc(N)nc(CCl)n1,22 µM (inactive)
3,N#C/C(=C(\O)COC(=O)COc1cccc(Br)c1)c1nc2ccccc2[nH]1,5.9 µM
4,COc1ccccc1Nc1nc(N)nc(CCl)n1,21 µM (inactive)
5,Nc1nc(CCl)nc(N2CCc3ccccc32)n1,10.4 µM (inactive)
6,COc1ccc(CNc2nc(NCc3ccccc3)c3ccccc3n2)cc1,3.3 µM
7,Brc1cccc(CNc2nc(NCc3ccccc3)c3ccccc3n2)c1,1.3 µM
8,Cc1c(Cl)cccc1Nc1nc(N)nc(CCl)n1,5.9 µM
9,Cc1cccc(CNc2nc(NCc3ccccc3)c3ccccc3n2)c1,4.1 µM
10,N#C/C(=C(\O)COC(=O)c1ccccc1Cc1ccccc1)c1nc2ccccc2[nH]1,3.4 µM
11,Cc1ccc(CNc2nc(NCc3ccccc3)c3ccccc3n2)cc1,2.4 µM
12,Brc1ccc(CNc2nc(NCc3ccccc3)c3ccccc3n2)cc1,6.7 µM
13,Clc1ccc(CNc2nc(NCc3ccccc3)c3ccccc3n2)cc1Cl,4.6 µM
14,Clc1cccc(CNc2nc(NCc3ccccc3)c3ccccc3n2)c1,3.7 µM
15,COc1cccc(CNc2nc(NCc3ccccc3)c3ccccc3n2)c1,1.7 µM
16,CCc1ccc(Nc2nc(N)nc(CCl)n2)cc1,18 µM (inactive)
17,Clc1ccccc1CNc1nc(NCc2ccccc2)c2ccccc2n1,4.1 µM
18,CC(C)c1ccc(Nc2nc(N)nc(CCl)n2)cc1,14 µM (inactive)
19,Fc1ccc(CNc2nc(NCc3ccccc3)c3ccccc3n2)cc1,2.8 µM
20,CCc1nc2ccccc2n1CC(=O)OC/C(O)=C(/C#N)c1nc2ccccc2[nH]1,7.2 µM
21,Cc1ccccc1CNc1nc(NCc2ccccc2)c2ccccc2n1,10 µM
22,FC(F)(F)c1cc(CNc2nc(NCc3ccccc3)c3ccccc3n2)ccc1Cl,4.6 µM
23,FC(F)(F)c1ccc(CNc2nc(NCc3ccccc3)c3ccccc3n2)cc1,2.5 µM
24,COc1cccc(Nc2nc(N)nc(CCl)n2)c1,23 µM (inactive)
25,COc1ccccc1CNc1nc(NCc2ccccc2)c2ccccc2n1,4.8 µM
